Only some compounds are listed: those with a hit (about 2.1% of all), similar ones and a draw of the others.
EBI2 block: blocks human EBI2 receptor beta-arrestin signaling | P32249 | EBI2 beta-arrestin recruitment, luminescence, 7a,25-OHC stimulated | inhibition, % at 5 µM | hit rate 0.81% among 360,000 | AID 651636; in the data active = inhibition above about 38%;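 also: enzyme fragment complementation signal reports receptor beta-arrestin coupling in cells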
Target sequence (P32249 whole entry, looked up, the tested form may be a part): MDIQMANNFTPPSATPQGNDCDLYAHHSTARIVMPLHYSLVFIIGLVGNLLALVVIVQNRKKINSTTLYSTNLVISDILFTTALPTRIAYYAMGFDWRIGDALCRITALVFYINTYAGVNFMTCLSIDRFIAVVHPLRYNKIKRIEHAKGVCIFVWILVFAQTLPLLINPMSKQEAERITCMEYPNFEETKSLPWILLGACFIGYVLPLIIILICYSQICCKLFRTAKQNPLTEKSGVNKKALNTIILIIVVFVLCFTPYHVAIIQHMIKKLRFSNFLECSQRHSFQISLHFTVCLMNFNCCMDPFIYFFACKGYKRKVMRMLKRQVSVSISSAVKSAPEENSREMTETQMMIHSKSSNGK
APJ antagonist: antagonists of human APJ apelin receptor | AID 2521 | hit rate 0.32% among 330,000 | CHO-K1 APJ beta-arrestin complementation, luminescence | inhibition, % at 20 µM;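 active = inhibition above about 40% at 20 µM, limit read from the data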;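 also: cells challenged with 10 nM apelin-13 agonist together with compound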
APJ agonist: agonists of human APJ apelin receptor; P35414; hit rate 0.11% among 330,000; CHO-K1 APJ PathHunter beta-arrestin, luminescence; 0% DMSO wells, 100% apelin; activation, % at 20 µM;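 active = activation more than six SD over the plate average, tested at 20 µM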
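Assay system: engineered CHO-K1 APJ arrestin reporter cells; Amount: 1000 CHO-K1 reporter cells seeded per well; Dosing: one dose, 20 µM compound, 1% DMSO; Times: compound stimulation 90 min at 25 °C, detection 60 min; Measured by: luminescent beta-gal fragment complementation, chemiluminescent substrate; Read-out: APJ–arrestin association signal; Controls: DMSO vs Apelin-13 10 nM.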
CXCR6 inh: CXCR6 (human) receptor inhibition | O00574 | CHO-K1 PathHunter CXCR6 beta-arrestin, luminescence | inhibition, % at 20 µM | hit rate 0.36% among 360,000 | AID 602244; in the data active = inhibition above about 34%, passing the limit was not always enough;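 also: antagonist mode with CXCL16 agonist at 10 nM final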
CCR6 antag: CCR6 (human) receptor antagonism; inhibition, % at 20 µM; hit rate 0.49% among 340,000; P51684; AID 493098; CHO-K1 CCR6 PathHunter beta-arrestin, luminescence, CCL20-stimulated;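 active = compounds whose inhibition of the agonist-driven luminescence signal at 20 µM reaches about 50%, limit read from the data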;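 also: cells stimulated with CCL20 at 14 nM final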
HTR2A ag: agonists of mouse serotonin 5-HT2A receptor (HTR2A) | activation, % at 7.6 µM | CHO-K1 mHTR2A beta-arrestin complementation, luminescence; percent of 30 µM serotonin response | P35363 | hit rate 0.66% among 360,000 | AID 624169;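 active = activation above a run cutoff, the mean activation of all tested compounds plus 3 SD, cut at about 14% in these data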
Large screens that a line does not name were inactive.

O=C(Nc1ccc(Cl)cc1Cl)c1cccc(N2C(=O)C=CC2=O)c1	CXCR6 inh 105
CC(=O)/C(=N\Nc1ccccc1)Sc1cccc2cccnc12	none
CCCNC(=O)c1cc2c(c(-c3cccc(-c4ccc(F)cc4)c3)n1)[C@@H](CCO)N(S(=O)C(C)(C)C)C2 (stereo partly specified)	none (no result: APJ antagonist, APJ agonist, CCR6 antag)
O=C(c1ccc(Cl)cc1)N1CCC(C(=O)N2CCN(c3ncccn3)CC2)CC1	EBI2 block 48.0
COC(=O)CCc1c(C)[nH]c(=S)[nH]c1=O	none
CCCCN1C(N)=NC[C@@H]1c1ccccc1	none
O=C1CCC(C(=O)Nc2ccccc2)N1 (stereo unspecified)	none
CCOC(=O)C1=C(O)/C(=C/c2ccc(-c3ccccc3C(=O)O)o2)SC1=Nc1ccc(C)cc1	none (no result: APJ antagonist, APJ agonist)
Cc1ccc(OCCCN2C(=O)C(=O)c3cccc(C)c32)cc1	CCR6 antag 57.4
CC1=NNC(=O)/C1=C\c1cn(-c2ccccc2)nc1-c1ccc(Cl)cc1	EBI2 block 91, APJ agonist 38
N#Cc1c(NC(=O)CSc2ncn[nH]2)sc2c1CCCCC2	none
CCCOc1ccc(/C=C2\SC(=S)N(CC3CCCO3)C2=O)cc1 (stereo unspecified)	none
CCc1cccc(C)c1NC(=S)N(CCN(C)C)C(C)c1ccco1 (stereo unspecified)	none
COc1ccc2cc([C@H](C)C(=O)O)ccc2c1	HTR2A ag 41
O=C(CS(=O)(=O)Cc1ccccc1)NCc1ccc2c(c1)OCO2	CCR6 antag 52.4
O=C1C2C3C=CC(CO)(O3)C2C(=O)N1c1ccccc1-c1ccccc1 (stereo unspecified)	CXCR6 inh 57.0, CCR6 antag 101.5
CCN(CC)c1ccc2cc(C(=O)NNC(=O)c3ccc(S(=O)(=O)N4CCCCC4)cc3)c(=O)oc2c1	CCR6 antag 69 (no result: APJ antagonist, APJ agonist)
Cc1ccc(Cn2c(SCC(=O)N3CC(=O)Nc4ccccc43)nc3ccccc3c2=O)cc1	none
CCCCN(C)C(=O)C(Cc1ccccc1)NS(=O)(=O)c1ccc2c(c1)c(=O)n(C)c(=O)n2C (stereo unspecified)	none
CCc1nnc(NC(=O)c2cccc(C(=O)Nc3nnc(CC)s3)n2)s1	CXCR6 inh 51.8, CCR6 antag 73.2 (no result: APJ antagonist, APJ agonist)
CCCOc1ccccc1/C=N/Nc1ccnc(=O)[nH]1	none
Oc1ccc(C2C[C@H]3CC[C@@H]2C3)cc1O (stereo partly specified)	none
COc1ccc(-c2nc(CS(=O)CC(=O)NCCC3=CCCCC3)c(C)o2)cc1 (stereo unspecified)	HTR2A ag 39.6
O=C(NC(=S)Nc1ccc(C(=O)N2CCOCC2)cc1)c1ccc([N+](=O)[O-])cc1	CCR6 antag 62.5
Cc1ccc(Cl)cc1N1CCN(C(=O)c2cc3c(=O)n(C)c4ccccc4c3n2C)CC1	APJ agonist 13
Cc1ccc(C2N(C)C(=O)c3ccccc3N2C)cc1 (stereo unspecified)	none
CCOC(=O)/C=C1\CC(C(=O)OCC)Oc2c(OC)cccc21 (stereo unspecified)	none (no result: APJ antagonist, APJ agonist)
COC(=O)c1cc(=O)n(Cc2ccco2)c(=Nc2ccc(F)c(Cl)c2)s1	EBI2 block 54.8
CCCCCCn1cc(C(=O)O)c(=O)c2cc(F)c(N3CCN(C)CC3)cc21	HTR2A ag 16
COc1ccccc1C(=O)NCCC(=O)NCC(C)(C)N1CCOCC1	HTR2A ag 17.4
O=C(NNc1c2ccccc2nc2ccccc12)c1cccc(O)c1	CCR6 antag 60
N#C/C(=N\Nc1ccc([N+](=O)[O-])cc1)C(N)=S	APJ antagonist 69.3, CXCR6 inh 53.4, CCR6 antag 68.6
O=C(O)c1cc(O)c2c(c1)[C@H]([C@H]1c3cc(C(=O)O)cc(O)c3C(=O)c3c(O[C@@H]4O[C@H](CO)[C@@H](O)[C@H](O)[C@H]4O)cccc31)c1cccc(OC3O[C@H](CO)[C@@H](O)[C@H](O)[C@H]3O)c1C2=O (stereo partly specified)	CCR6 antag 88.3
COc1ccc([C@H]2CC(=O)C=C(c3cccc(OC)c3)C2)cc1	none
C=C(CN(C)C)C(=O)c1ccc(OC2OC(COC(C)=O)C(OC(C)=O)C(OC(C)=O)C2OC(C)=O)cc1 (stereo unspecified)	EBI2 block 72.2, CXCR6 inh 89.6, CCR6 antag 100.0 (no result: APJ antagonist, APJ agonist)
COc1ccc(-c2cc3nc(C)c(CCC(=O)NCc4ccco4)c(C)n3n2)c(OC)c1	none
O=C(Nc1nc(-c2cc(F)ccc2F)cs1)c1ccccn1	APJ antagonist 68, CXCR6 inh 41, CCR6 antag 65
COc1ccc(OC)c(C2=NS(=O)(=O)N(C)C(C(=O)Nc3cccc(C(C)=O)c3)=C2)c1	none
Cn1c(/C=C/c2cccc([N+](=O)[O-])c2)nc2ccccc2c1=O	none
O=[N+]([O-])c1ccc(N/N=C/c2ccc(O)c(O)c2O)c(S(=O)(=O)N2CCOCC2)c1	CCR6 antag 51
Cc1nc2ccccn2c1C(=O)/C=C/c1cccc([N+](=O)[O-])c1	EBI2 block 41.6
C=CCn1nc([N+](=O)[O-])nc1Sc1cccc2cccnc12	CXCR6 inh 47, CCR6 antag 64
Cc1ccc(C2C(C#N)=C(N)Oc3n[nH]c(-c4cccs4)c32)cc1 (stereo unspecified)	none
O=C1c2ccccc2-c2onc3ccc(Oc4ccccc4)c1c23	CXCR6 inh 40.7
O=C(CN1CCOCC1)Nc1nc(-c2ccc3c(c2)CCN3S(=O)(=O)c2ccccc2)cs1	HTR2A ag 15.4
O=C(N/N=C\c1cccnc1)C1c2ccccc2Oc2ccccc21	none
CN(C)C(=O)CSc1cccc2cccnc12	CXCR6 inh 55, CCR6 antag 66
CCOP(=O)(c1ccccc1)C1(C#N)CC1 (stereo unspecified)	none
CCC(C)(C)C1CCc2[nH]nc(C(=O)NN)c2C1 (stereo unspecified)	none
O=[N+]([O-])c1c(Nc2ccccc2O)cc(Cl)c2nonc12	EBI2 block 61, APJ antagonist 93, CXCR6 inh 107, CCR6 antag 106
COc1nnc(-c2ccccc2)s1	none
CCOc1ccc(NC(=O)CN2CCN(CC(=O)Nc3ccc(Cl)c(C(F)(F)F)c3)CC2)cc1	EBI2 block 43.1
O=c1c2ccccc2nnn1CSc1nnc(-c2ccco2)o1	none
O=S(=O)(c1cc(Cl)ccc1Cl)n1ccnc1	none (no result: APJ antagonist, APJ agonist)
Cn1c(SCC(=O)NCc2ccco2)nnc1-c1ccc(S(=O)(=O)N2CCOCC2)cc1	none
